Measured values reported in ChEMBL document CHEMBL1139823, “Rational design of conformationally restricted quinazolinone inhibitors of poly(ADP-ribose)polymerase” (Bioorg Med Chem Lett, 2007).

Experiments:
[1] = molecular target: Poly [ADP-ribose] polymerase 1 (Homo sapiens, UniProt P09874); assay: Inhibition of human PARP1
[2] = Drug level in mouse brain at 32 mg/kg, po after 0.5 hr; assay type: ADME, organism-based; parameters: dose 32 mg/kg, route oral; settings: read-out: Drug uptake
How it was run: (§1)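 Mice dosed orally at 32 mg/kg (n = 2). Compound levels in brain (µg/g tissue) and plasma (µg/mL) measured by ex vivo assay at 0.5 and 2.0 h after dosing.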

[3] = Drug level in mouse brain at 32 mg/kg, po after 2.0 hrs; assay type: ADME, organism-based; parameters: dose 32 mg/kg, route oral; settings: read-out: Drug uptake; how it was run: as §1
[4] = Drug level in mouse plasma at 32 mg/kg, po after 0.5 hr; assay type: ADME, organism-based; parameters: dose 32 mg/kg, route oral; how it was run: as §1
[5] = Drug level in mouse plasma at 32 mg/kg, po after 2.0 hrs; assay type: ADME, organism-based; parameters: dose 32 mg/kg, route oral; how it was run: as §1
[6] = Metabolic stability assessed as Intrinsic clearance in mouse liver microsomes after 60 mins
[7] = Metabolic stability assessed as Intrinsic clearance in human liver microsomes after 60 mins

Sequence of Poly [ADP-ribose] polymerase 1 (P09874 whole entry): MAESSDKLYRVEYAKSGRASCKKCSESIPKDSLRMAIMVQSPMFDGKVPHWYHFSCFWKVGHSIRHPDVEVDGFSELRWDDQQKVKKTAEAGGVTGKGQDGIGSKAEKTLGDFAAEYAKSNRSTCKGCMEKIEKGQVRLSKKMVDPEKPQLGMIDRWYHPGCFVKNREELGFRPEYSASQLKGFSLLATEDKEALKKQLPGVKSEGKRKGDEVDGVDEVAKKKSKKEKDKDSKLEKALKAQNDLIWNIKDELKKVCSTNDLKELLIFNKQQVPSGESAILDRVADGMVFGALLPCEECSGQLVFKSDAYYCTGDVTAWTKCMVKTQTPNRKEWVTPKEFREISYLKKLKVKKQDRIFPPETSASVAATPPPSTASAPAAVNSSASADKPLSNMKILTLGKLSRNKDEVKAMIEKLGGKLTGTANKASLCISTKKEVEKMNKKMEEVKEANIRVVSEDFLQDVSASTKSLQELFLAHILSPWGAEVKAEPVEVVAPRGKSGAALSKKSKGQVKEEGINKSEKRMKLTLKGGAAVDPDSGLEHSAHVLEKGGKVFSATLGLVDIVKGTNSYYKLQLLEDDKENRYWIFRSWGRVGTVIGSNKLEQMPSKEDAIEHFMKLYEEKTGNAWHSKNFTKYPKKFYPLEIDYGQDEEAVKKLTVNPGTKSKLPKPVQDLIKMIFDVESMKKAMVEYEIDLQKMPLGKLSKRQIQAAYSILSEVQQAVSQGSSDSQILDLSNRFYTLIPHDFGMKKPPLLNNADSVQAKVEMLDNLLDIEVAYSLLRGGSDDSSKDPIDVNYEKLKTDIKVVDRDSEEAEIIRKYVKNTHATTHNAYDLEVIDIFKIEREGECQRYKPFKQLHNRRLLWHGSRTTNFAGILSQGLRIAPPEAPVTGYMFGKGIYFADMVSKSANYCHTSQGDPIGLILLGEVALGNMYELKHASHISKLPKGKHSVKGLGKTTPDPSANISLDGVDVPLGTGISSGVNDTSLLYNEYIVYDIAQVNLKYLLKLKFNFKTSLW

For `O=c1[nH]c(C2=CC(N3CC=C(c4ccccc4)CC3)CC2)nc2ccccc12` (racemic), the IC50 [1] was 16 nM.
Compound `Cc1cccc2c(=O)[nH]c(C3=CC(N4CC=C(c5ccc(F)cc5)CC4)CC3)nc12` (configuration not stated) has an IC50 [1] of 25 nM.
In the case of `O=c1[nH]c([C@H]2CC[C@H](N3CC=C(c4ccccc4)CC3)CC2)nc2ccccc12`, the IC50 [1] is reported as 8400 nM.
In the case of `O=c1[nH]c(C2=C[C@H](N3CCC(c4ccc(F)cc4)CC3)CC2)nc2c(Cl)cccc12`, the IC50 [1] is reported as 257 nM.
`O=c1[nH]c(C2CCC(N3CCC(c4ccccc4)CC3)C2)nc2ccccc12` (stereo in doubt; trans) showed an IC50 [1] of 555 nM.
For `O=c1[nH]c(C2CCC(N3CCC(c4ccccc4)CC3)C2)nc2ccccc12` (stereo in doubt; cis), the IC50 [1] was 435 nM.
In the case of `Cc1cccc2c(=O)[nH]c(C3=CC(N4CCN(c5ccc(Cl)cc5)CC4)CC3)nc12` (configuration not stated), the IC50 [1] is reported as 12 nM.
`O=c1[nH]c(C2=CC(N3CCN(c4ccc(Cl)cc4)CC3)CC2)nc2ccccc12` (configuration not stated) showed an IC50 [1] of 25 nM, a concentration at 0.5 h [2] of 1300 ng/g and a concentration at 2 h [3] of 2200 ng/g. It also gave a concentration at 0.5 h [4] of over 20100 ng/mL and a concentration at 2 h [5] of over 20400 ng/mL.
`Cc1cccc2c(=O)[nH]c(CCCN3CC=C(c4ccc(F)cc4)CC3)nc12` gave an IC50 [1] of 8 nM.
In the case of `O=c1[nH]c([C@H]2CC[C@@H](N3CC=C(c4ccccc4)CC3)CC2)nc2ccccc12`, the IC50 [1] is reported as 1600 nM.
For `O=c1[nH]c(C2=C[C@@H](N3CCC(c4ccc(F)cc4)CC3)CC2)nc2c(Cl)cccc12`, the IC50 [1] was 35 nM, the concentration at 0.5 h [2] was 6700 ng/g and the concentration at 2 h [3] was 12500 ng/g. The concentration at 0.5 h [4] was 13600 ng/mL, the concentration at 2 h [5] was 11300 ng/mL and the CLint scaled at 1 h [6] was 686 mL/min/kg. It also gave a CLint scaled at 1 h [7] of 17 mL/min/kg.
With `O=c1[nH]c(CCCN2CCC(c3ccc(F)cc3)CC2)nc2c(Cl)cccc12` the IC50 [1] was 47 nM.
For `O=c1[nH]c(C2=CC(N3CCN(c4ccc(F)cc4)CC3)CC2)nc2c(Cl)cccc12` (configuration not stated), the IC50 [1] was 25 nM.
`Cc1cccc2c(=O)[nH]c(C3=CC(N4CCC(c5ccc(F)cc5)CC4)CC3)nc12` (configuration not stated) gave an IC50 [1] of 30 nM.
With `O=c1[nH]c(C2=C[C@@H](N3CCC(c4ccccc4)CC3)CC2)nc2c(Cl)cccc12` the IC50 [1] was 8.7 nM, the concentration at 0.5 h [2] was 19800 ng/g and the concentration at 2 h [3] was 18100 ng/g. For the same compound, the concentration at 0.5 h [4] was 8700 ng/mL, the concentration at 2 h [5] was 4400 ng/mL and the CLint scaled at 1 h [6] was 1160 mL/min/kg. For the same compound, the CLint scaled at 1 h [7] was 22 mL/min/kg.
For `Cc1cccc2c(=O)[nH]c(C3=CC(N4CCC(c5ccc(Cl)cc5)CC4)CC3)nc12` (configuration not stated), the IC50 [1] was 46 nM.
`O=c1[nH]c(C2CCCC(N3CC=C(c4ccccc4)CC3)C2)nc2ccccc12` (racemic) showed an IC50 [1] of 1800 nM.
Compound `O=c1[nH]c(C2=CC(N3CC=C(c4ccccc4)CC3)CCC2)nc2ccccc12` (configuration not stated) has an IC50 [1] of 160 nM.
`O=c1[nH]c(CCCN2CC=C(c3ccc(F)cc3)CC2)nc2c(Cl)cccc12` showed a concentration at 0.5 h [2] of 8400 ng/g, a concentration at 2 h [3] of 2800 ng/g and a concentration at 0.5 h [4] of 1900 ng/mL. The concentration at 2 h [5] was 1200 ng/mL and the CLint scaled at 1 h [6] was 3910 mL/min/kg.
Work on `O=c1[nH]c(CCCN2CC=C(c3ccc(F)cc3)CC2)nc2ccccc12` yielded an IC50 [1] of 16 nM.
Work on `O=c1[nH]c(C2=CC(N3CC=C(c4ccc(F)cc4)CC3)CC2)nc2ccccc12` (configuration not stated) yielded an IC50 [1] of 18 nM.
Work on `O=c1[nH]c(N2CC(N3CC=C(c4ccccc4)CC3)C2)nc2ccccc12` yielded an IC50 [1] of 504 nM.
For `O=c1[nH]c(CCCN2CC=C(c3ccc(Cl)cc3)CC2)nc2ccccc12`, the IC50 [1] was 8.9 nM.
For `O=c1[nH]c(CCCN2CC=C(c3ccccc3)CC2)nc2c(Cl)cccc12`, the concentration at 0.5 h [2] was 8000 ng/g, the concentration at 2 h [3] was 8400 ng/g and the concentration at 0.5 h [4] was 1300 ng/mL. For the same compound, the concentration at 2 h [5] was 1200 ng/mL.
`O=c1[nH]c(C2=C[C@H](N3CC=C(c4ccccc4)CC3)CC2)nc2c(Cl)cccc12` gave an IC50 [1] of 286 nM.
`Cc1cccc2c(=O)[nH]c(CCCN3CC=C(c4ccc(Cl)cc4)CC3)nc12` showed an IC50 [1] of 16 nM.
Work on `O=c1[nH]c(C2=CC(N3CC=C(c4ccc(F)cc4)CC3)CC2)nc2c(Cl)cccc12` (configuration not stated) yielded an IC50 [1] of 36 nM, a concentration at 0.5 h [2] of 400 ng/g and a concentration at 2 h [3] of 900 ng/g. For the same compound, the concentration at 0.5 h [4] was 15200 ng/mL, the concentration at 2 h [5] was 17700 ng/mL and the CLint scaled at 1 h [6] was 1330 mL/min/kg. For the same compound, the CLint scaled at 1 h [7] was 54 mL/min/kg.
For `O=c1[nH]c(CCCN2CCC(c3ccccc3)CC2)nc2c(Cl)cccc12`, the IC50 [1] was 103 nM, the concentration at 0.5 h [2] was 11600 ng/g and the concentration at 2 h [3] was 3900 ng/g. For the same compound, the concentration at 0.5 h [4] was 12500 ng/mL and the concentration at 2 h [5] was 9400 ng/mL.
Compound `O=c1[nH]c(N2CCC(N3CC=C(c4ccccc4)CC3)C2)nc2ccccc12` (configuration not stated) has an IC50 [1] of 300 nM.
For `O=c1[nH]c(C2=C[C@@H](N3CC=C(c4ccccc4)CC3)CC2)nc2c(Cl)cccc12`, the IC50 [1] was 15 nM, the concentration at 0.5 h [2] was 2000 ng/g and the concentration at 2 h [3] was 3000 ng/g. It also gave a concentration at 0.5 h [4] of 17100 ng/mL and a concentration at 2 h [5] of 18100 ng/mL.
